Laboratory results taken from ChEMBL document CHEMBL2157983 (Bioorg Med Chem Lett, 2011).

Columns and labels:
V79 [1] = assay: Antiproliferative activity against Chinese hamster V79 cells transfected with Escherichia coli nitroreductase nfsB assessed as reduction in cell number after 72 hrs; type: functional, cell-based; details: Cricetulus griseus, V79, 72 h
How it was run: (§1)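 V79 cells carrying vector only served as the control line. The NTR+ line carried a bicistronic construct encoding E. coli nfsB with a puromycin selection marker. Cells were exposed to drug for 72 h. […] The ratio is IC50 in NTR− cells divided by IC50 in NTR+ cells.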

V79 [2] = assay: Ratio of IC50 for Chinese hamster V79 cells to IC50 for Chinese hamster V79 cells transfected with Escherichia coli nitroreductase nfsB; parameters: species or system Cricetulus griseus; how it was run: as §1
SK-OV-3 [3] = assay: Antiproliferative activity against human SKOV3 cells after 18 hrs assessed as reduction in cell number; type: functional, cell-based; details: SK-OV-3, 18 h
How it was run: (§2)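 Untransfected parental SKOV3 cells were compared with SKOV3 cells expressing E. coli nfsB. Drug exposure lasted 18 h. […] The ratio is IC50 in NTR− cells divided by IC50 in NTR+ cells.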

Escherichia coli = assay: Activity of Escherichia coli nitroreductase nfsB assessed as NADH oxidation per mg of protein
How it was run: (§3)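 Substrate activity reported as the initial velocity of NADH oxidation (nmol/min/mg) with either E. coli nfsB or T. brucei nitroreductase (TbNTR). The reaction was followed by the change in absorbance at 340 nm.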

V79 [4] = assay: Antiproliferative activity against Chinese hamster V79 cells assessed as reduction in cell number after 72 hrs; type: cell-based; details: Cricetulus griseus, V79, 72 h; how it was run: as §1
SK-OV-3 [5] = assay: Antiproliferative activity against human SKOV3 cells transfected with Escherichia coli nitroreductase nfsB assessed as reduction in cell number after 18 hrs; type: functional, cell-based; details: SK-OV-3, 18 h; how it was run: as §2
SK-OV-3 [6] = assay: Ratio of IC50 for human SKOV3 cells to IC50 for human SKOV3 cells transfected with Escherichia coli nitroreductase nfsB; type: functional; how it was run: as §2
SK-OV-3 [7] = assay: Antiproliferative activity against human SKOV3 cells with mixed population of 25% NTR(+) cells and 75% NTR(-) cells assessed as reduction in cell number after 18 hrs; type: functional, cell-based; details: SK-OV-3, 18 h
How it was run: (§4)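 Drug exposure lasted 18 h. BE50 is the percentage of NTR+ cells in the mix needed to give an IC50 at the log-scale (geometric) midpoint between the IC50s of pure NTR+ and pure NTR− cultures.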

Trypanosoma brucei [8] = assay: Ratio of 4-nitrobenzyl phosphoramide mustard IC50 to compound IC50 for Trypanosoma brucei bloodstream trypomastigote forms; type: functional
Leishmania major = assay: Trypanocidal activity against Leishmania major promastigote forms infected in sandfly gut assessed as inhibition of parasite growth; type: functional, organism-based
Trypanosoma brucei [9] = assay: Trypanocidal activity against of Trypanosoma brucei bloodstream trypomastigote forms assessed as inhibition of parasite growth; type: functional, organism-based
SK-OV-3 [10] = assay: Antiproliferative activity against human SKOV3 cells with mixed population of 25% NTR(+) cells and 75% NTR(-) cells assessed as bystander effect by measuring mixed population of NTR(+) and NTR (-) cells to produce an IC50 midway on log scale between those in either NTR(+) or NTR(-) cells alone after 18 hrs; type: functional; how it was run: as §4
Trypanosoma brucei [11] = assay: Activity of Trypanosoma brucei NTR assessed as NADH oxidation per mg of protein; how it was run: as §3

| Compound | IC50 (V79 [1]) [µM] | Ratio IC50 (V79 [2]) | IC50 (SK-OV-3 [3]) [µM] | Activity (Escherichia coli) [nmol/min] | IC50 (V79 [4]) [µM] | IC50 (SK-OV-3 [5]) [µM] | Ratio IC50 (SK-OV-3 [6]) | IC50 (SK-OV-3 [7]) [µM] | Ratio IC50 (Trypanosoma brucei [8]) | IC50 (Leishmania major) [µM] | IC50 (Trypanosoma brucei [9]) [µM] | Activity (SK-OV-3 [10]) [%] | Activity (Trypanosoma brucei [11]) [nmol/min] |
| --- | --- | --- | --- | --- | --- | --- | --- | --- | --- | --- | --- | --- | --- |
| NC(=O)c1cc(COP(N)(=O)N(CCCl)CCCl)ccc1[N+](=O)[O-] (centres undefined) | 0.03 | >3330 | > 1000 | 211 | > 100 | 6.75 | >150 | – | – | – | – | – | – |
| NP(=O)(OCc1ccc([N+](=O)[O-])cc1Cl)N(CCCl)CCCl (centres undefined) | 0.002 | 13100 | 140 | – | 26 | 0.12 | 1120 | 0.54 | 425 | 3.1 | 9.14 | 3.2 | – |
| NP(=O)(OCc1ccccc1[N+](=O)[O-])N(CCCl)CCCl (centres undefined) | 0.18 | >556 | > 1000 | 256 | > 100 | 5.23 | >190 | – | – | > 30 | > 10 | – | 19 |
| NP(=O)(OCc1ccc([N+](=O)[O-])cc1F)N(CCCl)CCCl (centres undefined) | 0.0004 | 122750 | 266 | – | 49 | 0.08 | 3290 | 0.37 | – | 4.72 | 9.54 | 3.9 | – |
| NP(=O)(OCc1cccc([N+](=O)[O-])c1)N(CCCl)CCCl (centres undefined) | 0.26 | >385 | 947 | 683 | > 100 | 55 | 17 | – | – | > 30 | > 10 | – | 369 |
| COC(=O)c1cc(COP(N)(=O)N(CCCl)CCCl)ccc1[N+](=O)[O-] (centres undefined) | 0.1 | 690 | 435 | 167 | 69 | 0.43 | 1000 | – | – | – | – | – | – |
| NP(=O)(OCc1ccc([N+](=O)[O-])cc1)N(CCCl)CCCl (centres undefined) | 0.0008 | 73750 | 943 | 1280 | 59 | 0.099 | 9520 | 0.98 | – | > 30 | > 10 | 5.6 | 246 |
| C[C@H](OP(N)(=O)N(CCCl)CCCl)c1ccc([N+](=O)[O-])cc1 (some centres undefined) | 0.002 | 32500 | > 1000 | 916 | 65 | 0.49 | >2000 | – | – | > 30 | > 10 | – | 52 |
| NC(=O)c1cc([N+](=O)[O-])ccc1COP(N)(=O)N(CCCl)CCCl (centres undefined) | 0.04 | >2500 | > 100 | – | > 100 | 0.8 | >125 | – | – | – | – | – | – |
| NC(=O)Cc1cc([N+](=O)[O-])ccc1COP(N)(=O)N(CCCl)CCCl (centres undefined) | 0.05 | >2000 | > 100 | – | > 100 | 1.1 | >90 | – | – | – | – | – | – |
| C[C@@H](OP(N)(=O)N(CCCl)CCCl)c1ccc([N+](=O)[O-])cc1 (some centres undefined) | 0.002 | 28500 | > 1000 | 1400 | 57 | 0.28 | >3500 | – | – | > 30 | > 10 | – | 34 |
| NP(=O)(OCc1ccc([N+](=O)[O-])cc1C(F)(F)F)N(CCCl)CCCl (centres undefined) | 0.004 | 12500 | 172 | – | 50 | 0.31 | 570 | 1.01 | – | 5.88 | 7.97 | 2.8 | – |
| NP(=O)(OCc1ccc([N+](=O)[O-])c(F)c1)N(CCCl)CCCl (centres undefined) | 0.003 | 16000 | 246 | – | 48 | 0.21 | 1200 | 0.48 | – | 9.05 | > 10 | 4.2 | 1120 |
| COc1cc([N+](=O)[O-])ccc1COP(N)(=O)N(CCCl)CCCl (centres undefined) | 0.0005 | 82000 | – | 6980 | 41 | – | – | – | – | 15.6 | > 10 | – | 239 |
| COc1cc(COP(N)(=O)N(CCCl)CCCl)ccc1[N+](=O)[O-] (centres undefined) | 0.003 | 16000 | 641 | 2440 | 48 | 0.44 | 1460 | – | – | > 30 | > 10 | – | 0 |
| NP(=O)(OCc1ccc([N+](=O)[O-])cc1)N(CCBr)CCBr (centres undefined) | 0.0001 | 60000 | 1100 | – | 6 | 0.09 | 12244 | – | – | – | – | – | – |
| NP(=O)(OCc1ccc([N+](=O)[O-])cn1)N(CCCl)CCCl (centres undefined) | 0.009 | 8333 | – | – | 75 | – | – | – | – | 8.3 | – | – | – |
| Cc1cc(COP(N)(=O)N(CCCl)CCCl)ccc1[N+](=O)[O-] (centres undefined) | 0.003 | 16000 | 477 | 894 | 48 | 0.45 | 1060 | – | – | > 30 | > 10 | – | 158 |
| NP(=O)(OCc1c(F)cc([N+](=O)[O-])cc1F)N(CCCl)CCCl (centres undefined) | 0.0008 | 20880 | 257 | – | 17 | 0.17 | 1520 | 1.37 | 485 | 1.29 | 0.99 | 9.2 | 1450 |
